Consider four compounds from ChEMBL document CHEMBL1154231, “Bioactive Nortriterpenoids from Schisandra grandiflora” (J Nat Prod, 2009).

One data set concerns K562. Briefly: Cytotoxicity against human K562 cells after 48 hrs by sulforhodamine B assay. The following applies: K562, 48 h. In kind it is functional, cell-based. Background: In SRB staining, fixed cells bind dye roughly in proportion to their protein.
Data set [1] can be described thus: Selectivity index, ratio of CC50 for human C8166 cells to EC50 for HIV1. The following applies: read-out: Ratio CC50/EC50. Format: toxicity, cell-based. The essentials:
(§1)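 HIV-1-induced cytopathic effect inhibition in permanent human T-cell line C8166, giving EC50. Cytotoxicity to uninfected C8166 cells run in parallel by MTT, giving CC50. Selectivity index taken as CC50/EC50. AZT served as positive control.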

In data set [2] the test system is Human immunodeficiency virus 1. Nature of the data set: Antiviral activity against HIV1 infected in human C8166 cells assessed as inhibition of virus-induced cytopathic effect. In kind it is functional, organism-based. The following applies: Human immunodeficiency virus 1, C8166. The essentials:
as §1

Another data set deals with HepG2. Nature of the data set: Cytotoxicity against human HepG2 cells after 48 hrs by sulforhodamine B assay. In kind it is functional, cell-based. The following applies: HepG2, 48 h.
The nature of data set [3]: Cytotoxicity against human C8166 cells by MTT assay. In kind it is cell-based. The essentials: as §1

In brackets after ≈: the same amount, converted by molar mass. Bounds are passed on as bounds.

Broadly, the IC50 is the concentration at which inhibition is half-maximal. One may read the EC50 as the concentration that produces a half-maximal response. By CC50 is commonly meant the concentration at which the toxic effect on the cells reaches its halfway point.

Take `C[C@@H]1C(=O)[C@@]2(C)CC[C@]34C[C@]56OC(=O)C[C@H]5O[C@@](C)(CO)[C@@H]6CC[C@@]3(O)C(=O)[C@@]3(O[C@@]5(C[C@H](C)C(=O)O5)[C@@H]1[C@H]32)O4` [SCHIGRANDILACTONE A]: the IC50 stood at 0.13 µg/mL (≈ 0.232 µM) with K562 and 0.19 µg/mL (≈ 0.339 µM) in the data set on HepG2. Moreover, the selectivity ratio in data set [1] is 1.1. Moreover, in data set [2], the EC50 came to 80.2 µg/mL (≈ 143 µM).

For the compound `Cc1cn([C@H]2C[C@H](N=[N+]=[N-])[C@@H](CO)O2)c(=O)[nH]c1=O` [ZIDOVUDINE], the CC50 in data set [3] is > 200 µg/mL.

On to `C[C@@H]1C(=O)[C@@]2(C)CC[C@]34C[C@]56OC(=O)C[C@H]5O[C@@](C)(CO)[C@@H]6[C@@H](O)C[C@H]3C(=O)[C@]3(O4)O[C@@]4(C[C@H](C)C(=O)O4)[C@@H]1[C@H]32` [SCHIGRANDILACTONE C], for which the selectivity ratio in data set [1] was determined as 12.7. In data set [2], the EC50 is 5.1 µg/mL (≈ 9.1 µM).

As to `C[C@@H]1C(=O)[C@@]2(C)CC[C@]34C[C@]56OC(=O)C[C@H]5O[C@@](C)(CO)[C@@H]6C[C@@H]5O[C@@]53C(=O)[C@@]3(O[C@@]5(C[C@H](C)C(=O)O5)[C@@H]1[C@H]32)O4` [SCHIGRANDILACTONE B], the values for the IC50 in the data set with K562 and in the data set on HepG2 were 3.19 µg/mL (≈ 5.71 µM) and 0.2 µg/mL (≈ 0.358 µM), respectively. In addition, the selectivity ratio in data set [1] was 4. Moreover, the EC50 in data set [2] was found to be 20.8 µg/mL (≈ 37.2 µM).
